# In ChEMBL document CHEMBL1159121, “Synthesis, in vitro structure-activity relationship, and in vivo studies of 2-arylthiazolidine-4-carboxylic acid amides as anticancer agents” (Bioorg Med Chem, 2010):
# What was measured:
# [1] = test system: CAKI-1; experiment: Growth inhibition of human Caki1 cells; assay type: functional
# [2] = test system: SN12C; experiment: Growth inhibition of human SN12C cells; assay type: functional
# [3] = test system: LOX IMVI; experiment: Growth inhibition of human LOXIMVI cells; assay type: functional
# [4] = test system: NCI-H23; experiment: Growth inhibition of human NCI-H23 cells; assay type: functional
# [5] = test system: PC-3; experiment: Antiproliferative activity against human PC3 cells after 96 hrs by SRB assay; assay type: functional, cell-based; details: PC-3, 96 h
# [6] = test system: MDA-MB-231; experiment: Growth inhibition of human MDA-MB-231 cells; assay type: functional
# [7] = test system: DU-145; experiment: Antiproliferative activity against human DU145 cells after 96 hrs by SRB assay; assay type: functional, cell-based; details: DU-145, 96 h
# Outline: (§1)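 Prostate lines in RPMI1640/10% FBS; RH7777 in DMEM/10% FBS. Cells TCA-fixed, stained with 0.4% SRB, absorbance read at 540 nm. IC50 from nonlinear regression of % survival against concentration.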
# [8] = test system: PPC-1; experiment: Antiproliferative activity against human PPC1 cells after 96 hrs by SRB assay; assay type: functional, cell-based; details: PPC-1, 96 h; outline: as §1
# [9] = Selectivity ratio of IC50 for human fibroblasts to IC50 for human melanoma cells; assay type: ADME; details: human fibroblasts and human melanoma cells, read-out: Ratio IC50
# [10] = test system: OVCAR-3; experiment: Growth inhibition of human OVCAR-3 cells; assay type: functional
# [11] = test system: OVCAR-8; experiment: Growth inhibition of human OVCAR8 cells; assay type: functional
# [12] = test system: COLO 205; experiment: Growth inhibition of human COLO205 cells; assay type: functional
# [13] = test system: NCI-H226; experiment: Growth inhibition of human NCI-H226 cells; assay type: functional
# [14] = test system: A-375; experiment: Antiproliferative activity against human A375 cells after 48 hrs by SRB assay; assay type: functional, cell-based; details: A-375, 48 h
# Outline: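 Melanoma lines and control fibroblasts grown at 37 °C, 5% CO2, then exposed to a wide concentration range for 48 h in round-bottom 96-well plates. Fixed with 10% TCA, stained with SRB, protein read at 560 nm. IC50 (50% growth inhibition versus untreated) obtained by nonlinear regression.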
# [15] = test system: LNCaP; experiment: Antiproliferative activity against human LNCAP cells after 96 hrs by SRB assay; assay type: functional, cell-based; outline: as §1
# [16] = test system: SF-539; experiment: Growth inhibition of human SF539 cells; assay type: functional
# [17] = test system: SK-MEL-5; experiment: Growth inhibition of human SK-MEL-5 cells; assay type: functional
# [18] = test system: HOP-92; experiment: Growth inhibition of human HOP92 cells; assay type: functional
# [19] = Growth inhibition of human Hs 578T cells; assay type: functional
# [20] = test system: SNB-75; experiment: Growth inhibition of human SNB75 cells; assay type: functional
# [21] = read-out: LC50 (the source's name)
smiles,measurement,setting,value
CCCCCCCCCCCCCCCCCCNC(=O)[C@@H]1CSC(c2ccccc2)N1 (mixture of isomers),GI50,[1],2.3 µM
same,TGI,[1],4.31 µM
same,CC50,[1]; [21],8.08 µM
same,GI50,[2],1.94 µM
same,TGI,[2],3.35 µM
same,CC50,[2]; [21],5.79 µM
same,GI50,[3],1.23 µM
same,TGI,[3],2.59 µM
same,CC50,[3]; [21],5.48 µM
same,GI50,[4],1.84 µM
same,TGI,[4],3.36 µM
same,CC50,[4]; [21],6.17 µM
same,IC50,[5],10 µM
same,GI50,[6],1.61 µM
same,TGI,[6],3.12 µM
same,CC50,[6]; [21],6.05 µM
same,IC50,[7],10.8 µM
same,IC50,[8],2.4 µM
same,selectivity ratio,[9],2.6
same,GI50,[10],4.27 µM
same,TGI,[10],16.2 µM
same,CC50,[10]; [21],80.2 µM
same,GI50,[11],2.24 µM
same,TGI,[11],6.14 µM
same,CC50,[11]; [21],> 100 µM
same,GI50,[12],2.32 µM
same,TGI,[12],4.98 µM
same,CC50,[12]; [21],12.7 µM
same,GI50,[13],2.06 µM
same,TGI,[13],3.83 µM
same,CC50,[13]; [21],7.11 µM
same,IC50,[14],15 µM
same,IC50,[15],4.2 µM
same,GI50,[16],1.72 µM
same,TGI,[16],3.09 µM
same,CC50,[16]; [21],5.56 µM
same,GI50,[17],1.92 µM
same,TGI,[17],3.63 µM
same,CC50,[17]; [21],6.87 µM
same,GI50,[18],2.06 µM
same,TGI,[18],4.12 µM
same,CC50,[18]; [21],8.27 µM
same,GI50,[19],1.82 µM
same,TGI,[19],4.08 µM
same,CC50,[19]; [21],9.14 µM
same,GI50,[20],2.64 µM
same,TGI,[20],4.15 µM
same,CC50,[20]; [21],6.54 µM
